The test system of assay [1] is S. saprophyticus ATCC 15305. Description: MIC by broth microdilution. The assay is classed as cell-based. The following applies: Staphylococcus saprophyticus, ATCC15305, read-out: MIC SSAP. In a few lines: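 Broth microdilution per CLSI in cation-adjusted Mueller-Hinton broth (Staphylococcus spp.). Two-fold serial dilutions ran from 256 to 0.5 μg/mL, with an inoculum of ~5 × 10^5 CFU/mL. Plates were read after 20 h at 37 °C. MIC = lowest concentration with no observable growth.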

For assay [2], the system named is B. subtilis strain BS1048 (RpoC-GFP). Description: Confocal fluorescence microscopy of GFP-tagged RNAP. The following applies: 8e added at ½ MIC, 15 min. The assay is classed as cell-based. In a few lines: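 BS1048 (RpoC-GFP) was plated on LB agar. […] 2.5 μL of culture was mounted on a fresh 1.2% agarose pad under a coverslip. Imaging used a confocal microscope with a 63×/1.3 oil objective and a mercury metal halide lamp.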

The next assay relates to S. aureus ATCC 29213. In words: Cell content quantification. It counts as cell-based, Staphylococcus aureus. The following applies: ¼ and ⅛ MIC, versus untreated control. In short, it runs like this: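 S. aureus ATCC 29213 master culture was started at OD600 0.1 with shaking at 175 rpm, 37 °C. At OD600 0.2 (early log) it was split and dosed at ¼ and ⅛ MIC, with a drug-free control. Cells were harvested when the control reached OD600 0.6; other samples were taken at volumes adjusted to an OD600 equivalent of 0.6. 3 mL was pelleted at 5000 × g, 5 min, 4 °C, and DNA/RNA/protein co-extracted with a kit. DNA and RNA were read by fluorometric broad-range assays, protein by BCA. Triplicate.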

The structures appear in SMILES notation. In brackets after ≈: the same amount, converted by molar mass.

With `O=C(O)c1ccc(C(F)(F)F)cc1C(=O)c1ccc(Sc2ccc(Cl)c(Cl)c2)c([N+](=O)[O-])c1` [8e, 2-(4-((3,4-Dichlorophenyl)thio)-3-nitrobenzoyl)-4-(trifluoromethyl)benzoic acid], the MIC (in general, the lowest concentration that inhibits growth of the organism) in assay [1] lay in the range of 0.5 to 1 µg/mL (≈ 0.968 to 1.94 µM). Besides, the “Localization of GFP-tagged RNAP fluorescence” value in assay [2] was “delocalized from the nucleoid”. Also, in the assay with S. aureus ATCC 29213, the “Total RNA levels” value is listed as “reducing the total levels of staphylococcal RNA in a dose-dependent manner”, the “Total levels of DNA” value was “largely unaffected” and the “Total levels of protein” value is on record as “reduced the total levels of protein”.
Take `CO[C@H]1/C=C/O[C@@]2(C)Oc3c(C)c(O)c4c(O)c(c(/C=N/N5CCN(C)CC5)c(O)c4c3C2=O)NC(=O)/C(C)=C\C=C\[C@H](C)[C@H](O)[C@@H](C)[C@@H](O)[C@@H](C)[C@H](OC(C)=O)[C@@H]1C` [rifampicin, reference compound]: in the assay with S. aureus ATCC 29213, the “Total RNA levels” value is on record as “significantly reduced” and the “Total levels of DNA” value is listed as “largely unaffected”.

Source of the values: publication PMC7680358 (European journal of medicinal chemistry, 2020).
